Results on two molecules are retold here after ChEMBL document CHEMBL6083207, “Design, synthesis and biological evaluation of a novel PSMA-PI3K small molecule drug conjugate” (RSC Med Chem, 2024).

The subject of data set [1] is LNCaP. Put plainly: Antiproliferative activity against PSMA-positive human LNCaP cells incubated for 72 hrs by Cell Titer Glo assay. Format: functional, cell-based. The gist of the method: (§1)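 Cells grown in RPMI 1640 with 10% FBS, seeded at 3 × 10^3 per well and left overnight, then exposed to a range of compound concentrations for 72 h. Viability read by CellTiter-Glo luminescence after 2 min shaking and 10 min at room temperature. IC50 calculated from the curves; mean of n = 3.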

For data set [2], the system named is 22Rv1. As to the kind of experiment: Inhibition of PI3K in human 22Rv1 cells assessed as reduction in phosphorylation of S6RP incubated for 3 hrs by Western blot analysis. Format: cell-based. The conditions noted are these: dose <= 10.0 µM. The gist of the method: (§2)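 22Rv1 cells treated at the stated concentrations for 3 h and lysed in RIPA buffer with protease and phosphatase inhibitors. 25 μg protein separated by SDS-PAGE and blotted to PVDF. Probed overnight at 4 °C for phospho- and total mTOR, AKT (Ser473) and S6RP, with β-actin as loading control. Detected by ECL chemiluminescence.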

In data set [3] the test system is CWR22R. Put plainly: Induction of cell cycle arrest in human 22Rv1 cells assessed as accumulation at G0/G1 phase incubated for 24 hrs by flow cytometry. The class given is functional, cell-based. To be noted: dose <= 10.0 µM. The gist of the method: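 1 × 10^5 22Rv1 cells treated at several concentrations for 24 h, then fixed in ice-cold 70% ethanol. Stained with PI/RNase and analysed by flow cytometry with 488 nm excitation to give the percentage of cells in each cycle phase.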
(A flow cytometer gives signals particle by particle.)

A short description of data set [4]: Selectivity ratio of IC50 for PSMA-negative human PC3 cells to IC50 for PSMA-positive human 22Rv1 cells.
The target of data set [5] is Phosphatidylinositol 4,5-bisphosphate 3-kinase catalytic subunit alpha isoform (Homo sapiens, UniProt P42336). As to the kind of experiment: Inhibition of PI3Kalpha (unknown origin).
Phosphatidylinositol 4,5-bisphosphate 3-kinase catalytic subunit alpha isoform, sequence (P42336 whole entry, canonical isoform): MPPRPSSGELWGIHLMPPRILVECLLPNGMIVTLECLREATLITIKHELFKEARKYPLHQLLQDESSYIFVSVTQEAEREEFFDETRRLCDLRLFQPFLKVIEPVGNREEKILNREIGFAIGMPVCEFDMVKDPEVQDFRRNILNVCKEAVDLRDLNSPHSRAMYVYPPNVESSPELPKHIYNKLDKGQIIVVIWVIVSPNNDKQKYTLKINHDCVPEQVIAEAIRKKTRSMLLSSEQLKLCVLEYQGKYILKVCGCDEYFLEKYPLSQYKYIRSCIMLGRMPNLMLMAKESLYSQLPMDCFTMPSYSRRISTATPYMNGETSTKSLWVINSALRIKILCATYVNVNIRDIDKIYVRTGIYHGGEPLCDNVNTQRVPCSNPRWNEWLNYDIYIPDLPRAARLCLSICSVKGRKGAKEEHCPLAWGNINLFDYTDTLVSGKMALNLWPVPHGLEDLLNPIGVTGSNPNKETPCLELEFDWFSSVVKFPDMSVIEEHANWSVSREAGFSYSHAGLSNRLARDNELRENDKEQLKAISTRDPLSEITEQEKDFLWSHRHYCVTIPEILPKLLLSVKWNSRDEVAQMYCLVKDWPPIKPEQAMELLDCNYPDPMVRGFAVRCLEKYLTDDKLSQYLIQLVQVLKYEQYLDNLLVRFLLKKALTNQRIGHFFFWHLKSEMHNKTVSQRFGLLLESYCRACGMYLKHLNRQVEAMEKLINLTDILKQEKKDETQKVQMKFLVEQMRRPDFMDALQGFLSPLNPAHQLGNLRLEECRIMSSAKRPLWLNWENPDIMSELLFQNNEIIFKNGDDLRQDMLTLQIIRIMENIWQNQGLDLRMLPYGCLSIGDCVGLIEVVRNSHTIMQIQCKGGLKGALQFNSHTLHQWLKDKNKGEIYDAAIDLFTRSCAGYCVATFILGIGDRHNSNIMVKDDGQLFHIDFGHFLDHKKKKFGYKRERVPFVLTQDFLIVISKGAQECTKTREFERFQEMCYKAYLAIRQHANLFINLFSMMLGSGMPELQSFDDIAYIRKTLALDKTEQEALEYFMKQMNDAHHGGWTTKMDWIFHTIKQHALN
The nature of data set [6]: Selectivity ratio of IC50 for PSMA-negative human PC-3 cells to IC50 for PSMA-positive human LNCaP cells. The class given is functional. A digest of the protocol: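 Ratio of PC3 IC50 to LNCaP IC50, both from 72 h CellTiter-Glo viability assays.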
Data set [7] relates to PC-3. Put plainly: Antiproliferative activity against PSMA-negative human PC-3 cells incubated for 72 hrs by Cell Titer Glo assay. Format: functional, cell-based. The conditions noted are these: PC-3, 72 h. The gist of the method: as §1
In general terms: ATP-based viability assays read luminescence as a measure of living cells.

Data set [8] has as its system 22Rv1. As to the kind of experiment: Inhibition of PI3K in human 22Rv1 cells assessed as reduction in phosphorylation of mTOR incubated for 3 hrs by Western blot analysis. To be noted: dose <= 10.0 µM. The class given is cell-based. The gist of the method: as §2
Background: A western blot detects proteins with antibodies after separation by electrophoresis.

Data set [9] in a line: Toxicity in Balb/c athymic nude mouse xenografted with human 22Rv1 cells assessed as body weight change at 10 to 20 mg/kg, ip qd measured for 22 days. The conditions noted are these: in vivo, 528 h, dose 10-20 mg/kg, time 22 day. The class given is organism-based. A digest of the protocol: (§3)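 Male Balb/c athymic nude mice, 8–10 weeks old. Tumour cells taken from 22Rv1 donor tumours (grown to 1000 mm3) and implanted at 2 × 10^6 per mouse, subcutaneously in the right flank. Randomized at about 100 mm3. Compound given ip once daily in saline with 1% PEG400; vehicle group received the same. Tumour volume (1/2 × L × W2) and body weight measured twice weekly.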

The subject of data set [10] is CWR22R. As to the kind of experiment: Antitumor activity against human 22Rv1 cells xenografted in Balb/c athymic nude mouse administered intraperitoneally once daily measured for 22 days. The conditions noted are these: dose 10-20 mg/kg, route ip, time 22.0 day. A digest of the protocol: as §3
Data set [11] relates to CWR22R. Put plainly: Antiproliferative activity against PSMA-positive human 22Rv1 cells incubated for 72 hrs by Cell Titer Glo assay. Format: functional, cell-based. To be noted: 22Rv1, 72 h. The gist of the method: as §1
Data set [12] relates to 22Rv1. As to the kind of experiment: Inhibition of PI3K in human 22Rv1 cells assessed as reduction in phosphorylation of AKT at S473 incubated for 3 hrs by Western blot analysis. Format: cell-based. The conditions noted are these: dose <= 10.0 µM. The gist of the method:
as §2

Data set [13] has as its system CWR22R. Put plainly: Antitumor activity against human 22Rv1 cells xenografted in Balb/c athymic nude mouse at 20 mg/kg, ip qd measured for 22 days relative to control. Format: functional. The conditions noted are these: 22Rv1, 528 h, time 22 day, read-out: TGI. A digest of the protocol: as §3
A short description of data set [14]: Toxicity in Balb/c athymic nude mouse xenografted with human 22Rv1 cells assessed as drug tolerance at 10 to 20 mg/kg, ip qd measured for 22 days. Format: organism-based. The conditions noted are these: in vivo, 528 h, dose 10-20 mg/kg, time 22 day. The gist of the method:
as §3

Structures are written as SMILES. Some results are limits rather than exact numbers.

On to `NCCCC[C@H](NC(=O)N[C@@H](CCC(=O)O)C(=O)O)C(=O)O`, for which, in data set [1], the IC50 (as a rule, the concentration needed to halve the response being measured) was over 100 µM.

For the molecule `COc1ncc(-c2cc(OCCCC(=O)NC[C@H]3CC[C@@H](C(=O)N[C@@H](Cc4ccc5ccccc5c4)C(=O)NCCCC[C@H](NC(=O)N[C@@H](CCC(=O)O)C(=O)O)C(=O)O)CC3)c3ncnc(C)c3c2)cc1NS(=O)(=O)c1ccc(F)cc1F`, the inhibition result in data set [2], in data set [8] and in data set [12] was “Dose-dependent-effect” in each case. Also, the Activity result was “Dose-dependent-effect” in data set [3], “Non-toxic” in [9], “Dose-dependent-effect” in [10] and “Non-toxic” in data set [14]. Besides, the “Ratio IC50” value in data set [4] turned out to be 6; in data set [6], 54. The IC50 was 0.0004 µM in data set [5], 57.8 µM in data set [7], 9.68 µM in data set [11] and 1.08 µM in data set [1]. Besides, the inhibition in vivo at 20 mg/kg in data set [13] amounted to 53%.
